We go through three compounds from ChEMBL document CHEMBL1141297, “Bioactive p-terphenyl derivatives from a Cordyceps-colonizing isolate of Gliocladium sp” (J Nat Prod, 2007).

≈ marks a conversion by molar mass, not a printed value. Calls of active or inactive are those of the source. The rule behind the calls is not given here. A value given as a limit tells only on which side of the number the result lay.

The test system of assay [1] is Staphylococcus aureus. The assay can be described thus: Antimicrobial activity against Staphylococcus aureus ATCC 6538 at 100 ug/disk after 48 hrs. The assay is classed as functional. The settings on record: ATCC 6538, 48 h, read-out: IZ.
In assay [2] the test system is Staphylococcus aureus. The assay can be described thus: Antimicrobial activity against Staphylococcus aureus ATCC 6538 after 24 hrs by broth dilution assay. In kind it is functional. Particulars: ATCC 6538, 24 h.
Assay [3] deals with Streptococcus mutans. Kind of assay: Antimicrobial activity against Streptococcus mutans ATCC 25175 at 100 ug/disk after 24 hrs. The assay is classed as functional, organism-based. The essentials:
(§1)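 Bacteria were grown on Mueller-Hinton agar. 6 mm paper disks carrying 100 µg compound were placed on the agar surface and plates were incubated at 37 °C for 24 h. The read-out was the presence and diameter of the inhibition zone, with a ciprofloxacin disk (100 µg) as reference.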

The subject of assay [4] is Enterococcus faecalis. The assay can be described thus: Antimicrobial activity against Enterococcus faecalis ATCC 19433 at 100 ug/disk after 24 hrs. The assay is classed as functional, organism-based. The method in brief: as §1
Assay [5] deals with Micrococcus luteus. Kind of assay: Antimicrobial activity against Sarcina lutea CMCC B28001 at 100 ug/disk after 24 hrs. The assay is classed as functional, organism-based. The method in brief:
as §1

Assay [6] has as its system HeLa. Kind of assay: Growth inhibition of human HeLa cells after 4 hrs by MTT assay. The assay is classed as functional, cell-based. The method in brief: (§2)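 MTT viability: 10⁴ cells/well attached overnight, then exposed to serial dilutions (from a 10 mg/mL DMSO stock) in medium, with 0.2% DMSO vehicle, for 4 h at 37 °C, 5% CO₂. Medium was then changed to fresh DMEM, followed by MTT (0.5 mg/mL) for 3 h at 37 °C in the dark. Formazan was dissolved in DMSO and read at 540 nm to give IC50.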

Assay [7] deals with HCT-116. Kind of assay: Growth inhibition of human HCT116 cells after 4 hrs by MTT assay. The assay is classed as functional, cell-based. The settings on record: HCT-116, 4 h. The essentials:
as §2

The subject of assay [8] is Geotrichum candidum. The assay can be described thus: Antifungal activity against Geotrichum candidum AS2.498 at 100 ug/disk after 48 hrs.
Assay [9] deals with Candida albicans. Kind of assay: Antifungal activity against Candida albicans ATCC 10231 at 100 ug/disk after 48 hrs.
Assay [10] deals with Aspergillus fumigatus. The assay can be described thus: Antifungal activity against Aspergillus fumigatus ATCC 10894 at 100 ug/disk after 48 hrs.

On to `O=C(O)c1cn(C2CC2)c2cc(N3CCNCC3)c(F)cc2c1=O` [CIPROFLOXACIN], for which the zone of inhibition at 100 µg/disc in assay [1] was determined as 35 mm.
Take `COC1=C(c2ccc(OC)cc2)C(=O)[C@H](O)[C@@](O)(c2ccc(OC)cc2)C1` [GLIOCLADININ A]: the zone of inhibition at 100 µg/disc in [1] amounted to 15 mm. In [2], this compound had an MIC of 270 µM (≈ 100 µg/mL). The outcome in assay [3], in [4], in assay [5], in assay [8], in assay [9] and in [10] was inactive. Further, the IC50 in assay [6] was 54 µM; in [7] it was greater than 270 µM.
In the case of `COc1ccc(-c2cc(O)c(-c3ccc(OC)cc3)c(O)c2O[C@@H]2O[C@H](CO)[C@@H](O)[C@H](O)[C@H]2O)cc1` [GLIOCLADININ B], the zone of inhibition at 100 µg/disc in assay [1] came to 20 mm. Moreover, it took 130 µM (≈ 65.1 µg/mL) to inhibit growth in assay [2] (MIC). Moreover, the result in assay [3], in assay [4], in assay [5], in assay [8], in assay [9] and in assay [10] was inactive. For the same compound, the IC50 in assay [6] is 40 µM; in assay [7], 80 µM.
